Source: ChEMBL document CHEMBL4229456, “Salicylic Acid Derivatives Inhibit Oxalate Production in Mouse Hepatocytes with Primary Hyperoxaluria Type 1” (J Med Chem, 2018)

Columns and labels:
[1] = biological target: T1, 2-Hydroxyacid oxidase 1 (Mus musculus) (UniProt Q9WU19); assay: Inhibition of glycolate oxidase in C57BL/6 Agxt1-/- mouse hepatocytes using glycolate as substrate assessed as relative oxalate level at 10 uM after 24 hrs; format: cell-based
T1 sequence (whole entry): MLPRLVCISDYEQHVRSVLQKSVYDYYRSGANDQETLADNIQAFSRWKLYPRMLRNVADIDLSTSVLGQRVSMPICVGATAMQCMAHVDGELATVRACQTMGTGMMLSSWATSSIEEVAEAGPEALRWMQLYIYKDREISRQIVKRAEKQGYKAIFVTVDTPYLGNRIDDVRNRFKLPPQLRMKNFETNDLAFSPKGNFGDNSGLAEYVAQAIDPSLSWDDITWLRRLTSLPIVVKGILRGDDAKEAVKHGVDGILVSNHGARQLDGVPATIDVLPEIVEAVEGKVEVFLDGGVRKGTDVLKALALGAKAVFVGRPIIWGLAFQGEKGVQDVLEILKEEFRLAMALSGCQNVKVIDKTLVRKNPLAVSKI
In short: (§1)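 Primary Agxt1-/- mouse hepatocytes in 6-well plates, serum-free Williams E with 5 mM glycolate, treated with 10 µM compound. Excreted oxalate measured 24 h later by oxalate oxidase–HRP colorimetric kit (595 nm) and expressed relative to untreated control. Mean ± SD, n = 3, one-way ANOVA.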

[2] = biological target: T1, 2-Hydroxyacid oxidase 1 (Mus musculus); assay: Inhibition of mouse recombinant glycolate oxidase expressed in Escherichia coli at 25 uM using glycolate as substrate after 1 min by sulfonated DCIP dye-based assay relative to control
2-Hydroxyacid oxidase 1 = biological target: T2, 2-Hydroxyacid oxidase 1 (Mus musculus, UniProt Q9WU19); assay: Inhibition of mouse recombinant glycolate oxidase expressed in Escherichia coli using glycolate as substrate by sulfonated DCIP dye-based assay
T2 sequence (Q9WU19 whole entry): T1 sequence (whole entry)
In short: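 Purified recombinant mGO (10 µL at 0.1 µg/µL) with saturating glycolate (22.2 mM) in 50 mM potassium phosphate pH 7. Compound at 0.2 µM–0.2 mM; H2O2 detected by HRP-coupled sulfonated DCIP/4-aminoantipyrine dye at 515 nm. IC50 from nonlinear dose-response fitting.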

[3] = biological target: T1, 2-Hydroxyacid oxidase 1 (Mus musculus); assay: Inhibition of glycolate oxidase in C57BL/6 Agxt1-/- mouse hepatocytes using glycolate as substrate assessed as reduction in oxalate production at 10 uM after 24 hrs; format: cell-based; in short: as §1

| Compound | fold change (FC) [1] | inhibition [2] [%] | IC50 (2-Hydroxyacid oxidase 1) [µM] | inhibition [3] [%] |
| --- | --- | --- | --- | --- |
| O=C(O)c1cc2ccccc2c(/N=N/c2cc(C(F)(F)F)ccc2Cl)c1O | 0.91 | 47.4 |  |  |
| O=C(O)c1ccccc1O |  | 18.5 |  |  |
| O=C(O)c1ccc(-c2ccc(CO)o2)cc1O | 0.88 | 85.7 | 7.9 |  |
| O=C(O)c1ccc(-c2ccc(C(=O)O)c(O)c2)o1 |  | 0 |  |  |
| O=Cc1ccc(-c2ccc(C(=O)O)c(O)c2)o1 | 0.88 | 82.8 | 34.5 |  |
| O=C(O)c1cc(-c2ccoc2)ccc1O | 0.89 | 26.6 |  |  |
| O=C(O)c1cnc2cc(Cl)ccc2c1O |  | 24.8 |  |  |
| O=C(O)c1cccc(F)c1O |  | 13.5 |  |  |
| O=C(O)c1cc(-c2ccc(OCc3ccccc3)cc2)ccc1O | 0.8 | 70.9 | 14.8 |  |
| O=C(O)c1ccc(-c2ccc(O)c(C(=O)O)c2)o1 | 0.68 | 0 |  | 30 |
| O=Cc1ccc(-c2cccc(C(=O)O)c2)o1 | 0.86 | 22.7 |  |  |
| COC(=O)c1ccc(-c2ccc(C=O)o2)cc1OC | 0.9 | 17.5 |  |  |
| COc1ccc(COc2ccc(-c3ccc(C(=O)O)c(O)c3)cc2)cc1 | 0.9 | 65 | 13.8 |  |
| Cn1nccc1-c1ccc(C(=O)O)c(O)c1 | 0.93 | 16.2 |  |  |
| O=C(O)c1cc(-c2cccs2)ccc1O | 0.82 | 30 | 39.5 |  |
| O=C(O)c1cc(-c2ccsc2)ccc1O | 0.94 | 25.2 |  |  |
| CC(=O)c1ccc(O)c(C(=O)O)c1 |  | 22.1 |  |  |
| O=C(O)c1ccc(-c2ccco2)cc1O | 0.87 | 35.8 | 39.3 |  |
| Cc1ccc(-c2ccc(C(=O)O)c(O)c2)s1 | 0.95 | 28.7 |  |  |
| O=Cc1ccc(-c2ccc(O)c(C(=O)O)c2)s1 | 0.93 | 52.1 | 9.4 |  |
| O=C(O)c1ccc(-c2ccc([N+](=O)[O-])cc2)cc1O | 0.91 | 41.9 | 19.7 |  |
| O=C(O)c1ccc(-c2ccsc2)cc1O | 0.99 | 41.4 | 21.6 |  |
| O=C(O)c1cc(Oc2ccc([N+](=O)[O-])cc2)c2ccccc2c1O | 0.77 | 96.3 | 2.9 |  |
| O=C(O)c1cc2cc(Br)ccc2cc1O | 0.99 | 42.3 | 39.9 |  |
| Cc1ccc(/N=N/c2cc(C(=O)O)cc3ccccc23)c(S(=O)(=O)O)c1 |  | 1.5 |  |  |
| O=Cc1ccc(-c2ccc(O)cc2)o1 | 0.32 | 24.2 |  |  |
